Measurements gathered from unrelated publications.
Target: 5-hydroxytryptamine receptor 2A (HTR2A, Homo sapiens, UniProt P28223)

| Structure (SMILES) | read-out | action | technique | setting | measurement | value |
| --- | --- | --- | --- | --- | --- | --- |
| Cc1nc2n(c(=O)c1CCN(C)CCc1c[nH]c3cc(F)ccc13)CCCC2 | ligand displacement | – | radioligand | cell membranes | Ki | 0.0258 µM |
| C[C@H](N)Cn1ccc2cc(F)c(Cl)cc21 | ligand displacement | – | radioligand | cell membranes | Ki | 0.0131 µM |
| CN(C)[C@@H]1Cc2ccccc2[C@@H](c2ccccc2)C1 (relative stereo) | inositol phosphate | antagonist | – | – | Kb | 0.46 µM |
| OC(c1ccc(F)cc1)C(F)(F)CCN1CCC(O)(c2ccc(Cl)cc2)CC1 (racemic) | cell-free assay | – | radioligand | – | Ki | 1.01 µM |
| NCCc1c[nH]c2ccc(F)cc12 | ligand displacement | – | radioligand | – | Ki | 3.91 µM |
| COc1cc2c3c(c1OC)-c1ccccc1CC3NCC2 (centres unmarked) | ligand displacement | – | radioligand | cell membranes | Ki | 0.925 µM |
| COc1ccccc1N1CCN(CCN(C(=O)C2CCCCC2)c2ccccn2)CC1 | ligand displacement | – | radioligand | cell membranes | Ki | 0.331 µM |
| COc1cc2c3c(c1OC)-c1ccccc1C[C@H]3N(C)CC2 | ligand displacement | – | radioligand | cell membranes | Ki | 0.15 µM |
| COc1cc2c3c(c1OC)-c1cc4c(cc1CC3N(C)CC2)OCO4 (centres unmarked) | calcium signal | antagonist | – | – | Kb | 0.83 µM |
| c1ccc2c(C3CCNCC3)noc2c1 | ligand displacement | – | radioligand | cell membranes | Ki | 0.271 µM |
| CN(C)CCc1c[nH]c2ccccc12 | cell-free assay | – | – | – | Ki | 1.51 µM |
| CC[C@H](C)[C@H](NC(=O)[C@H](CCCNC(=N)N)NC(=O)[C@H](CC(C)C)NC(=O)[C@@H](N)Cc1ccccc1)C(=O)N[C@@H](CCCNC(=N)N)C(=O)N1CCC[C@H]1C(=O)N[C@@H](CCCCN)C(=O)O | cell-free assay | – | radioligand | – | Ki | > 10 µM |
| CCCCCNC(=N)N/N=C/c1c[nH]c2ccc(OC)cc12 | cell-free assay | – | – | – | IC50 | 0.127 µM |
| Cc1[nH]c2ccccc2c1CCN | ligand displacement | – | radioligand | – | Ki | 7.77 µM |
